Assay results taken from ChEMBL document CHEMBL4014332, “Multitargeted Imidazoles: Potential Therapeutic Leads for Alzheimer's and Other Neurodegenerative Diseases” (J Med Chem, 2017).

Legend:
[1] = Change in total alpha-tubulin levels in human QBI293 cells at 1 uM after 4 hrs by ELISA relative to control; details: qbi293, 4 h
[2] = Ratio of drug level in brain to plasma in mouse at 2 mg/kg, ip administered as cassette dosing; type: ADME, organism-based; details: read-out: BPR
In short: (§1)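 Groups of three 2–5-month-old CD-1 or B6SJL mice, sexes kept separate, were cassette-dosed i.p. in DMSO at 2 mg/kg with two or three compounds given together. Plasma and brain homogenate levels were measured at a single time point and scaled proportionally up to 5 mg/kg. The brain/plasma ratio was derived from these, reported as mean ± SD.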

Rattus norvegicus [3] = species on record: Rattus norvegicus; test: Inhibition of 5-LOX-mediated LTB4 production in arachidonic acid-stimulated RBL1 cells at 10 uM preincubated for 2 hrs followed by A23187 induction for 15 mins by LC/MS/MS analysis relative to control
In short: (§2)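 RBL-1 cells grown in RPMI/10% FBS, plated 9 × 10⁵ cells/well, held 2 h at 37 °C, then given compound for 2 h (screen at 10 μM, then concentration–response in triplicate). Stimulation was 12 μM A23187 for 15 min. Supernatants were extracted with MeOH/0.01% BHT and LTB₄ quantified by UPLC-MS/MS in negative ion mode.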

[4] = Drug uptake in mouse brain at 2 mg/kg, ip administered as cassette dosing after 1 hr by LC-MS/MS method; type: ADME, organism-based; details: read-out: Drug uptake; in short: as §1
[5] = Plasma concentration in mouse at 2 mg/kg, ip administered as cassette dosing after 1 hr by LC-MS/MS method; type: ADME, organism-based; in short: as §1
[6] = Inhibition of 5-LOX-mediated LTB4 production in arachidonic acid-stimulated RBL1 cells preincubated for 2 hrs followed by A23187 induction for 15 mins by LC/MS/MS analysis; details: Rattus norvegicus, RBL-1; in short: as §2
Cyclooxygenase = biological target: T1, Cyclooxygenase (Rattus norvegicus, UniProt P35355+Q63921); test: Inhibition of COX-mediated PGD2/PGE2 production in arachidonic acid-stimulated RBL1 cells preincubated for 2 hrs followed by A23187 induction for 15 mins by LC/MS/MS analysis
T1 sequence (P35355 whole entry): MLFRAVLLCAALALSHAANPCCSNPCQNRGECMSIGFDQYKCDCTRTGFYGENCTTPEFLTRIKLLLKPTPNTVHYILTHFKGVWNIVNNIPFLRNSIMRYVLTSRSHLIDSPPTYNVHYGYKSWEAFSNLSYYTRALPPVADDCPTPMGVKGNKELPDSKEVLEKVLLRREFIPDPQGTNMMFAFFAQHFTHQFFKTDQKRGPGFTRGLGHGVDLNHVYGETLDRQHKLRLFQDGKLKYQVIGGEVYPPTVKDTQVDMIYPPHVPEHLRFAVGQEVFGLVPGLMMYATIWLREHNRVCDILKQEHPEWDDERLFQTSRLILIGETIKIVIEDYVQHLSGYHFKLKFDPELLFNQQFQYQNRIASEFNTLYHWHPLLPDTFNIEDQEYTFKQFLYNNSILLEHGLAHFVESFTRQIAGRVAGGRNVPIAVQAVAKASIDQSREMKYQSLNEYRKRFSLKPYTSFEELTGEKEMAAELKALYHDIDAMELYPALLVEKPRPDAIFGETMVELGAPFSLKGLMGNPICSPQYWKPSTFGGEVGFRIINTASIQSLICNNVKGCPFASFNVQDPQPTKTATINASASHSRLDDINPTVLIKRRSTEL
T1 sequence (Q63921 whole entry): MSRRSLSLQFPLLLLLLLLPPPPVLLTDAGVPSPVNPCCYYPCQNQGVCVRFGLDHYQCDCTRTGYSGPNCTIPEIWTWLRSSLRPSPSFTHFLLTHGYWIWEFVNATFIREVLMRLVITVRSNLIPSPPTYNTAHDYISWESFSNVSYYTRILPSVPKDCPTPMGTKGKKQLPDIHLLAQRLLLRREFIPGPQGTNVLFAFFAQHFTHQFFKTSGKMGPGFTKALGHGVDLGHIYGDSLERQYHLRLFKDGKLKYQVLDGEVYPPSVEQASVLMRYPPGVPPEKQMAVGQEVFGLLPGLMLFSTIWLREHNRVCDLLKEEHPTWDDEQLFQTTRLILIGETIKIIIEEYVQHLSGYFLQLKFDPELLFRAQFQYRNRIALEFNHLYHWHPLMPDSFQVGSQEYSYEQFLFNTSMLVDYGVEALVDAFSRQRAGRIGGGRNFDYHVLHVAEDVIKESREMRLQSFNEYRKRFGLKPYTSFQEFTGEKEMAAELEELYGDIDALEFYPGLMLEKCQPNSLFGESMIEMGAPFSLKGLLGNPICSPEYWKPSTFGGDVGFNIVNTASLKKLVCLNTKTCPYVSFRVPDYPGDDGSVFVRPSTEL
In short: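 RBL-1 cells in RPMI/10% FBS, 9 × 10⁵ cells/well, held 2 h, then exposed to compound for 2 h at multiple concentrations in triplicate. Stimulation was 12 μM A23187 for 15 min. Eicosanoids were extracted with MeOH/0.01% BHT, and PGD₂ plus PGE₂ measured by UPLC-MS/MS (negative ion, 351 > 315).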

[7] = Change in total alpha-tubulin levels in human QBI293 cells at 10 uM after 4 hrs by ELISA relative to control; type: cell-based; details: qbi293, 4 h
In short: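 QBI-293 cells grown in DMEM/10% FBS at 37 °C, 5% CO2, plated 6 × 10⁵ cells/well, left overnight, then given vehicle or compound (1 and 10 μM) for 4 h. Cells were lysed in RIPA with protease inhibitors, 1 mM PMSF and 1 μM TSA, then spun at 100000g for 30 min. Total α-tubulin was measured by ELISA, normalized by BCA protein, expressed as fold change vs DMSO, triplicate, two-tailed unpaired t test.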

Homo sapiens = species on record: Homo sapiens; test: Induction of microtubule stabilization in human QBI293 cells assessed as increase in acetylated tubulin levels at 1 uM after 4 hrs by ELISA relative to control; type: cell-based
In short: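 QBI-293 cells grown in DMEM/10% FBS at 37 °C, 5% CO2, plated 6 × 10⁵ cells/well overnight, then treated with vehicle or compound (1 and 10 μM) for 4 h. Lysis was in RIPA with protease inhibitors, 1 mM PMSF and 1 μM TSA, followed by 100000g spin for 30 min. Acetylated α-tubulin was measured by ELISA on BCA-quantified supernatant, reported as fold change vs DMSO, at least triplicate, t test.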

[8] = Drug uptake in mouse brain at 5 mg/kg, ip administered as single dose after 1 hr by LC-MS/MS method; type: ADME, organism-based; details: read-out: Drug uptake
In short: (§3)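 Groups of three CD-1 or B6SJL mice, 2–5 months old, sexes not mixed, received a single 5 mg/kg i.p. dose in DMSO. Compound was quantified in plasma and brain homogenate at a single time point, and the brain/plasma ratio was derived from these. Values are mean ± SD.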

[9] = Ratio of drug level in brain to plasma in mouse at 5 mg/kg, ip administered as single dose; type: ADME, organism-based; details: read-out: BPR; in short: as §3
[10] = Plasma concentration in mouse at 5 mg/kg, ip administered as single dose after 1 hr by LC-MS/MS method; type: ADME, organism-based; in short: as §3
[11] = biological target: Cyclooxygenase (Rattus norvegicus) (UniProt P35355+Q63921); details: at 10 nM
Rattus norvegicus [12] = species on record: Rattus norvegicus; details: at 10 nM

Kp [2]	inhibition (Rattus norvegicus [3]) [%]	concentration at 1 h [4] [µM]	concentration at 1 h [5] [µM]	IC50 [6] [µM]	IC50 (Cyclooxygenase) [µM]	FC [1]	fold change (FC) [7]	concentration at 1 h [8] [µM]	Kp [9]	concentration at 1 h [10] [µM]	inhibition [11] [%]	inhibition (Rattus norvegicus [12]) [%]	Compound	Activity [1]	fold change (FC) (Homo sapiens)
1.4	71	0.6	0.5	13.4	12.1	–	–	–	–	–	–	–	Cc1ncn(-c2ccc(Cl)cc2)c1-c1c(F)ccc(Cl)c1F	Non-Toxic	–
0.9	75	0.21	0.21	20.8	9.8	–	–	–	–	–	–	–	COc1ccc(-n2c(-c3c(F)cc(F)cc3F)cnc2Cl)cc1	Non-Toxic	–
–	69	–	–	–	–	0.9	0.8	–	–	–	–	–	Cc1ccc(F)c(-c2cnc(Cl)n2-c2ccc(Cl)cc2)c1F	–	–
–	75	–	–	–	–	0.7	0.8	–	–	–	–	–	Cc1nc(Cl)c(-c2c(F)ccc(F)c2F)n1-c1ccc(Cl)c(F)c1	–	3.9
1.9	76	0.7	0.4	13.8	2.4	–	–	–	–	–	–	–	Fc1cccc(F)c1-c1c(Cl)ncn1-c1ccc(Cl)cc1	Non-Toxic	–
–	63	–	–	9.5	2.2	–	–	0.4	2.1	0.19	–	–	Fc1ccc(Cl)c(F)c1-c1c(Cl)ncn1-c1ccc(Cl)cc1	Non-Toxic	–
1.9	74	0.4	0.2	23.7	4.7	–	1.2	–	–	–	–	–	Cc1ncn(-c2ccc(Cl)cc2)c1-c1c(F)ccc(F)c1F	–	–
2.4	71	0.2	0.08	12.5	1	–	–	–	–	–	–	–	Clc1ccc(-n2cnc(Cl)c2-c2ccccc2)cc1	Non-Toxic	–
–	40	–	–	–	–	–	1.2	–	–	–	–	–	Cc1nc(C)n(-c2ccc(Cl)cc2)c1-c1c(F)cccc1F	–	–
–	46	–	–	–	–	–	1.2	–	–	–	–	–	Fc1cccc(F)c1-c1cncn1-c1ccc(Cl)cc1	–	–
–	69	–	–	2.4	2.9	–	–	0.7	2.8	0.3	–	–	Fc1ccc(F)c(-c2c(Cl)ncn2-c2ccc(Cl)cc2)c1F	Non-Toxic	–
–	–	–	–	–	–	–	–	–	–	–	< 10	70	CC(C)c1ccc2c(c1)c(SC(C)(C)C)c(CC(C)(C)C(=O)O)n2Cc1ccc(Cl)cc1	–	–
–	88	–	–	–	–	0.3	0.6	–	–	–	–	–	COc1cc(F)c(-c2c(Cl)nc(C)n2-c2ccc(Cl)cc2)c(F)c1	–	7.1
2.5	75	0.3	0.11	11.7	1.8	–	–	–	–	–	–	–	Cc1cc(F)c(-c2c(Cl)ncn2-c2ccc(Cl)cc2)c(F)c1	Non-Toxic	–
–	78	–	–	7.8	6.5	–	–	0.24	0.9	0.26	–	–	Fc1ccc(Br)c(F)c1-c1c(Cl)ncn1-c1ccc(Cl)cc1	Non-Toxic	–
3.3	96	0.2	0.06	2.5	2.2	–	–	–	–	–	–	–	Fc1ccc(F)c(-c2cnc(Cl)n2-c2ccc(Cl)cc2)c1	Non-Toxic	–
–	66	–	–	6	4.6	–	–	0.7	3	0.24	–	–	Fc1cc(-n2cnc(Cl)c2-c2c(F)ccc(F)c2F)ccc1Cl	Non-Toxic	–
–	38	–	–	–	–	0.3	0.6	–	–	–	–	–	COc1cc(F)c(-c2c(Cl)nc(Cl)n2-c2ccc(Cl)cc2)c(F)c1	–	3.3
–	92	–	–	10.7	15	–	–	0.9	1.9	0.48	–	–	Fc1cccc(F)c1-c1cnc(Cl)n1-c1ccc(Cl)cc1	Non-Toxic	–
–	88	–	–	–	–	0.4	0.9	–	–	–	–	–	COc1ccc(F)c(-c2c(Cl)nc(Cl)n2-c2ccc(Cl)cc2)c1F	–	5.1

Compound	Kp [2]	inhibition (Rattus norvegicus [3]) [%]	concentration at 1 h [4] [µM]	concentration at 1 h [5] [µM]	IC50 [6] [µM]	IC50 (Cyclooxygenase) [µM]	FC [1]	fold change (FC) [7]	concentration at 1 h [8] [µM]	Kp [9]	concentration at 1 h [10] [µM]	inhibition [11] [%]	inhibition (Rattus norvegicus [12]) [%]	Activity [1]	fold change (FC) (Homo sapiens)
C[C@H](Nc1c(-c2c(F)cc(OCCCN(C)C)cc2F)c(Cl)nc2ncnn12)C(F)(F)F	–	–	–	–	–	–	0.4	0.7	–	–	–	–	–	–	6
